≈ marks a conversion by molar mass, not a printed value.
What follows are compounds tested on Aspergillus fumigatus (assay: Antifungal activity against Aspergillus fumigatus NCIM 902 after 3 to 4 days by serial plate dilution method). Conditions: not given.
Assay type: functional
Outline: (§1)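 Sabouraud agar made from peptone, glucose and agar in water, pH 5.7. Fungal spores suspended in normal saline and used to lawn the plates, which were dried 1 h at 37 °C. Wells punched and compounds added in DMSO, with a DMSO solvent control. Triplicate plates held at 37 °C for 3–4 days. Read-out is inhibition zone diameter.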

| SMILES | diameter of the inhibition zone (DIZ) [mm] |
| --- | --- |
| CCN1CCN(Cc2cn(-c3cc(C)nc4ccc(OC)cc34)nn2)CC1 | 14 |
| COc1ccc2nc(C)cc(-n3cc(CN4CCN(C(C)=O)CC4)nn3)c2c1 | 16 |
| COc1ccc2nc(C)cc(-n3cc(CN4CCN(C5CCCCC5)CC4)nn3)c2c1 | <10 |
| COc1ccc2nc(C)cc(-n3cc(CN4CCN(c5ccccc5F)CC4)nn3)c2c1 | 12 |

Same assay, conditions: Aspergillus fumigatus, NCIM 902

| SMILES | MIC [µg/mL] |
| --- | --- |
| CCN1CCN(Cc2cn(-c3cc(C)nc4ccc(OC)cc34)nn2)CC1 | 6.25 (≈ 17.1 µM) |
| COc1ccc2nc(C)cc(-n3cc(CN4CCN(C(C)=O)CC4)nn3)c2c1 | 6.25 (≈ 16.4 µM) |
| COc1ccc2nc(C)cc(-n3cc(CN4CCN(C5CCCCC5)CC4)nn3)c2c1 | 50 (≈ 119 µM) |
| COc1ccc2nc(C)cc(-n3cc(CN4CCN(c5ccccc5F)CC4)nn3)c2c1 | 6.25 (≈ 14.5 µM) |

Each compound was assayed on Streptococcus pyogenes (assay: Antibacterial activity against Streptococcus pyogenes after 3 to 4 days by serial plate dilution method). Conditions: not given.
Assay type: functional
Outline: (§2)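 Serial dilutions in Mueller-Hinton broth in tubes, pH adjusted to 5.0 with phosphate buffer. Inoculated with a standardized bacterial suspension and incubated 16–18 h at 37 °C. MIC is the lowest concentration with no visible growth, tested over 6.25–100 µg/mL. Zones come from an agar well diffusion assay: compounds in DMSO are added to wells in seeded agar, DMSO control, triplicate plates, 37 °C for 3–4 days, inhibition zone diameter in mm.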

| SMILES | diameter of the inhibition zone (DIZ) [mm] |
| --- | --- |
| CCN1CCN(Cc2cn(-c3cc(C)nc4ccc(OC)cc34)nn2)CC1 | 12 |
| COc1ccc2nc(C)cc(-n3cc(CN4CCN(C(C)=O)CC4)nn3)c2c1 | 16 |
| COc1ccc2nc(C)cc(-n3cc(CN4CCN(C5CCCCC5)CC4)nn3)c2c1 | 10 |
| COc1ccc2nc(C)cc(-n3cc(CN4CCN(c5ccccc5F)CC4)nn3)c2c1 | 14 |

Same assay, conditions: Streptococcus pyogenes

| SMILES | MIC [µg/mL] |
| --- | --- |
| CCN1CCN(Cc2cn(-c3cc(C)nc4ccc(OC)cc34)nn2)CC1 | 6.25 (≈ 17.1 µM) |
| COc1ccc2nc(C)cc(-n3cc(CN4CCN(C(C)=O)CC4)nn3)c2c1 | 6.25 (≈ 16.4 µM) |
| COc1ccc2nc(C)cc(-n3cc(CN4CCN(C5CCCCC5)CC4)nn3)c2c1 | 12.5 (≈ 29.7 µM) |
| COc1ccc2nc(C)cc(-n3cc(CN4CCN(c5ccccc5F)CC4)nn3)c2c1 | 6.25 (≈ 14.5 µM) |

These compounds were tested on Klebsiella pneumoniae (assay: Antibacterial activity against recultured Klebsiella pneumoniae after 3 to 4 days by serial plate dilution method). Conditions: not given.
Assay type: functional
Outline: as §2

| SMILES | diameter of the inhibition zone (DIZ) [mm] |
| --- | --- |
| CCN1CCN(Cc2cn(-c3cc(C)nc4ccc(OC)cc34)nn2)CC1 | 16 |
| COc1ccc2nc(C)cc(-n3cc(CN4CCN(C(C)=O)CC4)nn3)c2c1 | 12 |
| COc1ccc2nc(C)cc(-n3cc(CN4CCN(C5CCCCC5)CC4)nn3)c2c1 | 10 |
| COc1ccc2nc(C)cc(-n3cc(CN4CCN(c5ccccc5F)CC4)nn3)c2c1 | 10 |

Same assay, conditions: Klebsiella pneumoniae

| SMILES | MIC [µg/mL] |
| --- | --- |
| CCN1CCN(Cc2cn(-c3cc(C)nc4ccc(OC)cc34)nn2)CC1 | 6.25 (≈ 17.1 µM) |
| COc1ccc2nc(C)cc(-n3cc(CN4CCN(C(C)=O)CC4)nn3)c2c1 | 6.25 (≈ 16.4 µM) |
| COc1ccc2nc(C)cc(-n3cc(CN4CCN(C5CCCCC5)CC4)nn3)c2c1 | 12.5 (≈ 29.7 µM) |
| COc1ccc2nc(C)cc(-n3cc(CN4CCN(c5ccccc5F)CC4)nn3)c2c1 | 6.25 (≈ 14.5 µM) |

The compounds below were run on Trichophyton mentagrophytes (assay: Antifungal activity against recultured Trichophyton mentagrophytes after 3 to 4 days by serial plate dilution method). Conditions: not given.
Assay type: functional
Outline: as §1

| SMILES | diameter of the inhibition zone (DIZ) [mm] |
| --- | --- |
| CCN1CCN(Cc2cn(-c3cc(C)nc4ccc(OC)cc34)nn2)CC1 | 12 |
| COc1ccc2nc(C)cc(-n3cc(CN4CCN(C(C)=O)CC4)nn3)c2c1 | 14 |
| COc1ccc2nc(C)cc(-n3cc(CN4CCN(C5CCCCC5)CC4)nn3)c2c1 | <10 |
| COc1ccc2nc(C)cc(-n3cc(CN4CCN(c5ccccc5F)CC4)nn3)c2c1 | 10 |

Same assay, conditions: Trichophyton mentagrophytes

| SMILES | MIC [µg/mL] |
| --- | --- |
| CCN1CCN(Cc2cn(-c3cc(C)nc4ccc(OC)cc34)nn2)CC1 | 6.25 (≈ 17.1 µM) |
| COc1ccc2nc(C)cc(-n3cc(CN4CCN(C(C)=O)CC4)nn3)c2c1 | 6.25 (≈ 16.4 µM) |
| COc1ccc2nc(C)cc(-n3cc(CN4CCN(C5CCCCC5)CC4)nn3)c2c1 | 50 (≈ 119 µM) |
| COc1ccc2nc(C)cc(-n3cc(CN4CCN(c5ccccc5F)CC4)nn3)c2c1 | 6.25 (≈ 14.5 µM) |

These compounds were tested on Aspergillus flavus (assay: Antifungal activity against Aspergillus flavus NCIM 524 after 3 to 4 days by serial plate dilution method). Conditions: not given.
Assay type: functional
Outline: as §1

| SMILES | diameter of the inhibition zone (DIZ) [mm] |
| --- | --- |
| CCN1CCN(Cc2cn(-c3cc(C)nc4ccc(OC)cc34)nn2)CC1 | 16 |
| COc1ccc2nc(C)cc(-n3cc(CN4CCN(C(C)=O)CC4)nn3)c2c1 | 14 |
| COc1ccc2nc(C)cc(-n3cc(CN4CCN(C5CCCCC5)CC4)nn3)c2c1 | <10 |
| COc1ccc2nc(C)cc(-n3cc(CN4CCN(c5ccccc5F)CC4)nn3)c2c1 | 10 |

Same assay, conditions: Aspergillus flavus, NCIM 524

| SMILES | MIC [µg/mL] |
| --- | --- |
| CCN1CCN(Cc2cn(-c3cc(C)nc4ccc(OC)cc34)nn2)CC1 | 6.25 (≈ 17.1 µM) |
| COc1ccc2nc(C)cc(-n3cc(CN4CCN(C(C)=O)CC4)nn3)c2c1 | 6.25 (≈ 16.4 µM) |
| COc1ccc2nc(C)cc(-n3cc(CN4CCN(C5CCCCC5)CC4)nn3)c2c1 | 50 (≈ 119 µM) |
| COc1ccc2nc(C)cc(-n3cc(CN4CCN(c5ccccc5F)CC4)nn3)c2c1 | 6.25 (≈ 14.5 µM) |

Each compound was assayed on Talaromyces marneffei (assay: Antifungal activity against recultured Penicillium marneffei after 3 to 4 days by serial plate dilution method). Conditions: not given.
Assay type: functional
Outline: as §1

| SMILES | diameter of the inhibition zone (DIZ) [mm] |
| --- | --- |
| CCN1CCN(Cc2cn(-c3cc(C)nc4ccc(OC)cc34)nn2)CC1 | 18 |
| COc1ccc2nc(C)cc(-n3cc(CN4CCN(C(C)=O)CC4)nn3)c2c1 | 16 |
| COc1ccc2nc(C)cc(-n3cc(CN4CCN(C5CCCCC5)CC4)nn3)c2c1 | <10 |
| COc1ccc2nc(C)cc(-n3cc(CN4CCN(c5ccccc5F)CC4)nn3)c2c1 | 12 |

Same assay, conditions: Talaromyces marneffei

| SMILES | MIC [µg/mL] |
| --- | --- |
| CCN1CCN(Cc2cn(-c3cc(C)nc4ccc(OC)cc34)nn2)CC1 | 6.25 (≈ 17.1 µM) |
| COc1ccc2nc(C)cc(-n3cc(CN4CCN(C(C)=O)CC4)nn3)c2c1 | 6.25 (≈ 16.4 µM) |
| COc1ccc2nc(C)cc(-n3cc(CN4CCN(C5CCCCC5)CC4)nn3)c2c1 | 50 (≈ 119 µM) |
| COc1ccc2nc(C)cc(-n3cc(CN4CCN(c5ccccc5F)CC4)nn3)c2c1 | 6.25 (≈ 14.5 µM) |

The compounds below were run on Escherichia coli (assay: Antibacterial activity against Escherichia coli ATTC 25922 after 3 to 4 days by serial plate dilution method). Conditions: not given.
Assay type: functional
Outline: as §2

| SMILES | diameter of the inhibition zone (DIZ) [mm] |
| --- | --- |
| CCN1CCN(Cc2cn(-c3cc(C)nc4ccc(OC)cc34)nn2)CC1 | 18 |
| COc1ccc2nc(C)cc(-n3cc(CN4CCN(C(C)=O)CC4)nn3)c2c1 | 18 |
| COc1ccc2nc(C)cc(-n3cc(CN4CCN(C5CCCCC5)CC4)nn3)c2c1 | 10 |
| COc1ccc2nc(C)cc(-n3cc(CN4CCN(c5ccccc5F)CC4)nn3)c2c1 | 10 |

Same assay, conditions: Escherichia coli, ATTC 25922

| SMILES | MIC [µg/mL] |
| --- | --- |
| CCN1CCN(Cc2cn(-c3cc(C)nc4ccc(OC)cc34)nn2)CC1 | 6.25 (≈ 17.1 µM) |
| COc1ccc2nc(C)cc(-n3cc(CN4CCN(C(C)=O)CC4)nn3)c2c1 | 6.25 (≈ 16.4 µM) |
| COc1ccc2nc(C)cc(-n3cc(CN4CCN(C5CCCCC5)CC4)nn3)c2c1 | 12.5 (≈ 29.7 µM) |
| COc1ccc2nc(C)cc(-n3cc(CN4CCN(c5ccccc5F)CC4)nn3)c2c1 | 12.5 (≈ 28.9 µM) |

What follows are compounds tested on Staphylococcus aureus (assay: Antibacterial activity against Staphylococcus aureus ATTC 25923 after 3 to 4 days by serial plate dilution method). Conditions: not given.
Assay type: functional
Outline: as §2

| SMILES | diameter of the inhibition zone (DIZ) [mm] |
| --- | --- |
| CCN1CCN(Cc2cn(-c3cc(C)nc4ccc(OC)cc34)nn2)CC1 | 18 |
| COc1ccc2nc(C)cc(-n3cc(CN4CCN(C(C)=O)CC4)nn3)c2c1 | 20 |
| COc1ccc2nc(C)cc(-n3cc(CN4CCN(C5CCCCC5)CC4)nn3)c2c1 | 10 |
| COc1ccc2nc(C)cc(-n3cc(CN4CCN(c5ccccc5F)CC4)nn3)c2c1 | 10 |

Same assay, conditions: Staphylococcus aureus, ATTC 25923

| SMILES | MIC [µg/mL] |
| --- | --- |
| CCN1CCN(Cc2cn(-c3cc(C)nc4ccc(OC)cc34)nn2)CC1 | 6.25 (≈ 17.1 µM) |
| COc1ccc2nc(C)cc(-n3cc(CN4CCN(C(C)=O)CC4)nn3)c2c1 | 6.25 (≈ 16.4 µM) |
| COc1ccc2nc(C)cc(-n3cc(CN4CCN(C5CCCCC5)CC4)nn3)c2c1 | 12.5 (≈ 29.7 µM) |
| COc1ccc2nc(C)cc(-n3cc(CN4CCN(c5ccccc5F)CC4)nn3)c2c1 | 12.5 (≈ 28.9 µM) |

The compounds below were run on Pseudomonas aeruginosa (assay: Antibacterial activity against Pseudomonas aeruginosa ATCC 27853 after 3 to 4 days by serial plate dilution method). Conditions: not given.
Assay type: functional
Outline: as §2

| SMILES | diameter of the inhibition zone (DIZ) [mm] |
| --- | --- |
| CCN1CCN(Cc2cn(-c3cc(C)nc4ccc(OC)cc34)nn2)CC1 | 12 |
| COc1ccc2nc(C)cc(-n3cc(CN4CCN(C(C)=O)CC4)nn3)c2c1 | 14 |
| COc1ccc2nc(C)cc(-n3cc(CN4CCN(C5CCCCC5)CC4)nn3)c2c1 | 10 |
| COc1ccc2nc(C)cc(-n3cc(CN4CCN(c5ccccc5F)CC4)nn3)c2c1 | 10 |

Same assay, conditions: Pseudomonas aeruginosa, ATCC 27853

| SMILES | MIC [µg/mL] |
| --- | --- |
| CCN1CCN(Cc2cn(-c3cc(C)nc4ccc(OC)cc34)nn2)CC1 | 6.25 (≈ 17.1 µM) |
| COc1ccc2nc(C)cc(-n3cc(CN4CCN(C(C)=O)CC4)nn3)c2c1 | 6.25 (≈ 16.4 µM) |
| COc1ccc2nc(C)cc(-n3cc(CN4CCN(C5CCCCC5)CC4)nn3)c2c1 | 12.5 (≈ 29.7 µM) |
| COc1ccc2nc(C)cc(-n3cc(CN4CCN(c5ccccc5F)CC4)nn3)c2c1 | 6.25 (≈ 14.5 µM) |

The compounds below were run on Candida albicans (assay: Antifungal activity against Candida albicans after 3 to 4 days by serial plate dilution method). Conditions: not given.
Assay type: functional
Outline: as §1

| SMILES | diameter of the inhibition zone (DIZ) [mm] |
| --- | --- |
| CCN1CCN(Cc2cn(-c3cc(C)nc4ccc(OC)cc34)nn2)CC1 | 12 |
| COc1ccc2nc(C)cc(-n3cc(CN4CCN(C(C)=O)CC4)nn3)c2c1 | 10 |
| COc1ccc2nc(C)cc(-n3cc(CN4CCN(C5CCCCC5)CC4)nn3)c2c1 | <10 |
| COc1ccc2nc(C)cc(-n3cc(CN4CCN(c5ccccc5F)CC4)nn3)c2c1 | 10 |

Same assay, conditions: Candida albicans

| SMILES | MIC [µg/mL] |
| --- | --- |
| CCN1CCN(Cc2cn(-c3cc(C)nc4ccc(OC)cc34)nn2)CC1 | 6.25 (≈ 17.1 µM) |
| COc1ccc2nc(C)cc(-n3cc(CN4CCN(C(C)=O)CC4)nn3)c2c1 | 6.25 (≈ 16.4 µM) |
| COc1ccc2nc(C)cc(-n3cc(CN4CCN(C5CCCCC5)CC4)nn3)c2c1 | 50 (≈ 119 µM) |
| COc1ccc2nc(C)cc(-n3cc(CN4CCN(c5ccccc5F)CC4)nn3)c2c1 | 6.25 (≈ 14.5 µM) |
